Measurements reported in ChEMBL document CHEMBL1149142, “Synthesis, biological activity and molecular modeling of 6-benzylthioinosine analogues as subversive substrates of Toxoplasma gondii adenosine kinase” (2004).

What was measured:
[1] = Effect of compound on percent survival of human fibroblast cells in culture was determined at 25 uM; assay type: functional; details: read-out: Survival
How it was run: (§1)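 Uninfected human foreskin fibroblast monolayers (≤30 passages) in RPMI 1640 are attached for at least 24 h at 37 °C in 5% CO2. Compound is added at the same concentrations as in the parasite assay and incubated 48 h. MTT is added for 4 h, formazan is dissolved in DMSO, and absorbance is read at 540 nm; at least triplicates.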

[2] = Effect of compound on percent survival of human fibroblast cells in culture was determined at 5 uM; assay type: functional; details: read-out: Survival; how it was run: as §1
[3] = Effect of compound on percent survival of human fibroblast cells in culture was determined at 50 uM; assay type: functional; details: read-out: Survival; how it was run: as §1
[4] = Effect of compound on percent survival of human fibroblast cells in culture was determined at 0 uM; assay type: functional; how it was run: as §1
[5] = Effect of compound on percent survival of human fibroblast cells in culture was determined at 10 uM; assay type: functional; details: read-out: Survival; how it was run: as §1
Toxoplasma gondii [6] = assay: Effect of compound on percent survival of adenosine kinase deficient strain of Toxoplasma gondii (TgAKe-3) grown in human fibroblast cells at 0 uM; assay type: functional
How it was run: (§2)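 Human foreskin fibroblast monolayers (≤30 passages) in RPMI 1640 are infected with tachyzoites at one parasite per cell in 3% FBS for 1 h, then washed, with FBS kept at 10%. Compound is added in 50% ethanol stock (2.5% ethanol final) and incubated 18 h. Medium is replaced with drug-free [5,6-3H]uracil (2 μCi/mL) for 6 h. TCA-precipitable radioactivity is counted; at least triplicates.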

Toxoplasma gondii [7] = assay: Effect of compound on percent survival of adenosine kinase deficient strain of Toxoplasma gondii (TgAKe-3) grown in human fibroblast cells at 10 uM; assay type: functional; how it was run: as §2
Toxoplasma gondii [8] = assay: Effect of compound on percent survival of adenosine kinase deficient strain of Toxoplasma gondii (TgAKe-3) grown in human fibroblast cells at 25 uM; assay type: functional; how it was run: as §2
Toxoplasma gondii [9] = assay: Effect of compound on percent survival of adenosine kinase deficient strain of Toxoplasma gondii (TgAKe-3) grown in human fibroblast cells at 5 uM; assay type: functional; how it was run: as §2
Toxoplasma gondii [10] = assay: Effect of compound on percent survival of adenosine kinase deficient strain of Toxoplasma gondii (TgAKe-3) grown in human fibroblast cells at 50 uM; assay type: functional; how it was run: as §2
Toxoplasma gondii [11] = assay: Effect of compound on percent survival of wild type (RH) strain of Toxoplasma gondii grown in human fibroblast cells at 0 uM; assay type: functional; how it was run: as §2
Toxoplasma gondii [12] = assay: Effect of compound on percent survival of wild type (RH) strain of Toxoplasma gondii grown in human fibroblast cells at 10 uM; assay type: functional; how it was run: as §2
Toxoplasma gondii [13] = assay: Effect of compound on percent survival of wild type (RH) strain of Toxoplasma gondii grown in human fibroblast cells at 25 uM; assay type: functional; how it was run: as §2
Toxoplasma gondii [14] = assay: Effect of compound on percent survival of wild type (RH) strain of Toxoplasma gondii grown in human fibroblast cells at 5 uM; assay type: functional; how it was run: as §2
Toxoplasma gondii [15] = assay: Effect of compound on percent survival of wild type (RH) strain of Toxoplasma gondii grown in human fibroblast cells at 50 uM; assay type: functional; how it was run: as §2
[16] = substrate: CC(C)(C)c1ccc(CSc2ncnc3c2ncn3[C@@H]2O[C@H](CO)[C@@H](O)[C@H]2O)cc1; assay: (§3) Binding affinity at Toxoplasma gondii adenosine kinase.
How it was run: (§4)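 Purified recombinant T. gondii adenosine kinase was expressed in E. coli BL21(DE3)pLysS and purified on two Q-Sepharose columns. The assay contained 50 mM Tris-Cl pH 7.4, 2.5 mM ATP, 5 mM MgCl2, 5 mM creatine phosphate, creatine kinase and 5 μM [8-14C]adenosine, with varied analogue concentrations. Incubation was at 37 °C, stopped by boiling. [14C]AMP was resolved by TLC. Apparent Ki from Dixon plots was taken as apparent Km.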

[17] = substrate: COC(=O)c1ccc(CSc2ncnc3c2ncn3[C@@H]2O[C@H](CO)[C@@H](O)[C@H]2O)cc1; assay: as §3; how it was run: as §4
[18] = substrate: COc1ccc(CSc2ncnc3c2ncn3[C@@H]2O[C@H](CO)[C@@H](O)[C@H]2O)cc1; assay: as §3; how it was run: as §4
[19] = substrate: Cc1cc(C)c(CSc2ncnc3c2ncn3[C@@H]2O[C@H](CO)[C@@H](O)[C@H]2O)c(C)c1; assay: as §3; how it was run: as §4
[20] = substrate: Cc1ccc(CSc2ncnc3c2ncn3[C@@H]2O[C@H](CO)[C@@H](O)[C@H]2O)cc1; assay: as §3; how it was run: as §4
[21] = substrate: Cc1cccc(CSc2ncnc3c2ncn3[C@@H]2O[C@H](CO)[C@@H](O)[C@H]2O)c1; assay: as §3; how it was run: as §4
[22] = substrate: Cc1ccccc1CSc1ncnc2c1ncn2[C@@H]1O[C@H](CO)[C@@H](O)[C@H]1O; assay: as §3; how it was run: as §4
[23] = substrate: N#Cc1ccc(CSc2ncnc3c2ncn3[C@@H]2O[C@H](CO)[C@@H](O)[C@H]2O)cc1; assay: as §3; how it was run: as §4
[24] = substrate: Nc1ncnc2c1ncn2[C@@H]1O[C@H](CO)[C@@H](O)[C@H]1O; assay: as §3; how it was run: as §4
[25] = substrate: O=[N+]([O-])c1ccc(CSc2ncnc3c2ncn3[C@@H]2O[C@H](CO)[C@@H](O)[C@H]2O)cc1; assay: as §3; how it was run: as §4
[26] = substrate: O=[N+]([O-])c1cccc(CSc2ncnc3c2ncn3[C@@H]2O[C@H](CO)[C@@H](O)[C@H]2O)c1; assay: as §3; how it was run: as §4
[27] = substrate: OC[C@H]1O[C@@H](n2cnc3c(SCc4c(F)cccc4Cl)ncnc32)[C@H](O)[C@@H]1O; assay: as §3; how it was run: as §4
[28] = substrate: OC[C@H]1O[C@@H](n2cnc3c(SCc4ccc(Br)cc4)ncnc32)[C@H](O)[C@@H]1O; assay: as §3; how it was run: as §4
[29] = substrate: OC[C@H]1O[C@@H](n2cnc3c(SCc4ccc(Cl)c(Cl)c4)ncnc32)[C@H](O)[C@@H]1O; assay: as §3; how it was run: as §4
[30] = substrate: OC[C@H]1O[C@@H](n2cnc3c(SCc4ccc(Cl)cc4)ncnc32)[C@H](O)[C@@H]1O; assay: as §3; how it was run: as §4
[31] = substrate: OC[C@H]1O[C@@H](n2cnc3c(SCc4ccc(Cl)cc4Cl)ncnc32)[C@H](O)[C@@H]1O; assay: as §3; how it was run: as §4
[32] = substrate: OC[C@H]1O[C@@H](n2cnc3c(SCc4ccc(F)cc4)ncnc32)[C@H](O)[C@@H]1O; assay: as §3; how it was run: as §4
[33] = substrate: OC[C@H]1O[C@@H](n2cnc3c(SCc4ccc(OC(F)(F)F)cc4)ncnc32)[C@H](O)[C@@H]1O; assay: as §3; how it was run: as §4
[34] = substrate: OC[C@H]1O[C@@H](n2cnc3c(SCc4cccc(C(F)(F)F)c4)ncnc32)[C@H](O)[C@@H]1O; assay: as §3; how it was run: as §4
[35] = substrate: OC[C@H]1O[C@@H](n2cnc3c(SCc4ccccc4)ncnc32)[C@H](O)[C@@H]1O; assay: as §3; how it was run: as §4
[36] = substrate: OC[C@H]1O[C@@H](n2cnc3c(SCc4ccccc4Cl)ncnc32)[C@H](O)[C@@H]1O; assay: as §3; how it was run: as §4

For OC[C@H]1O[C@@H](n2cnc3c(SCc4ccc(OC(F)(F)F)cc4)ncnc32)[C@H](O)[C@@H]1O, the viability at 25 µM [1] was 97.4%, the viability at 5 µM [2] was 100% and the viability at 50 µM [3] was 98.6%. The Survival [4] was 100%, the viability at 10 µM [5] was 99.9% and the Survival (Toxoplasma gondii [6]) was 100%. It also gave a survival at 10 µM (Toxoplasma gondii [7]) of 100%, a survival at 25 µM (Toxoplasma gondii [8]) of 97.6% and a survival at 5 µM (Toxoplasma gondii [9]) of 100%. For the same molecule, the survival at 50 µM (Toxoplasma gondii [10]) was 95.1%, the Survival (Toxoplasma gondii [11]) was 100% and the survival at 10 µM (Toxoplasma gondii [12]) was 64.9%. It also gave a survival at 25 µM (Toxoplasma gondii [13]) of 54.5%, a survival at 5 µM (Toxoplasma gondii [14]) of 93.1% and a survival at 50 µM (Toxoplasma gondii [15]) of 44%.

Work on CC(C)(C)c1ccc(CSc2ncnc3c2ncn3[C@@H]2O[C@H](CO)[C@@H](O)[C@H]2O)cc1 yielded a viability at 25 µM [1] of 100%, a viability at 5 µM [2] of 97.4% and a viability at 50 µM [3] of 99.7%. The Survival [4] was 100%, the viability at 10 µM [5] was 100% and the Survival (Toxoplasma gondii [6]) was 100%. It also gave a survival at 10 µM (Toxoplasma gondii [7]) of 100%, a survival at 25 µM (Toxoplasma gondii [8]) of 100% and a survival at 5 µM (Toxoplasma gondii [9]) of 100%. It also gave a survival at 50 µM (Toxoplasma gondii [10]) of 100%, a Survival (Toxoplasma gondii [11]) of 100% and a survival at 10 µM (Toxoplasma gondii [12]) of 71.7%. It also gave a survival at 25 µM (Toxoplasma gondii [13]) of 47.2%, a survival at 5 µM (Toxoplasma gondii [14]) of 83.3% and a survival at 50 µM (Toxoplasma gondii [15]) of 12.2%.

Molecule CCc1nc(N)nc(N)c1-c1ccc(Cl)cc1 [PYRIMETHAMINE] has a viability at 25 µM [1] of 100%, a viability at 5 µM [2] of 100% and a viability at 50 µM [3] of 100%. For the same molecule, the Survival [4] was 100%, the viability at 10 µM [5] was 98.8% and the Survival (Toxoplasma gondii [11]) was 100%. The survival at 10 µM (Toxoplasma gondii [12]) was 36.3%, the survival at 25 µM (Toxoplasma gondii [13]) was 11.8% and the survival at 5 µM (Toxoplasma gondii [14]) was 53.8%. For the same molecule, the survival at 50 µM (Toxoplasma gondii [15]) was 6.9%.

In the case of OC[C@H]1O[C@@H](n2cnc3c(SCc4ccc(Cl)cc4Cl)ncnc32)[C@H](O)[C@@H]1O, the viability at 25 µM [1] is reported as 94%, the viability at 5 µM [2] is reported as 98.1% and the viability at 50 µM [3] is reported as 99.5%. The Survival [4] was 100%, the viability at 10 µM [5] was 99.2% and the Survival (Toxoplasma gondii [6]) was 100%. For the same molecule, the survival at 10 µM (Toxoplasma gondii [7]) was 100%, the survival at 25 µM (Toxoplasma gondii [8]) was 100% and the survival at 5 µM (Toxoplasma gondii [9]) was 100%. For the same molecule, the survival at 50 µM (Toxoplasma gondii [10]) was 100%, the Survival (Toxoplasma gondii [11]) was 100% and the survival at 10 µM (Toxoplasma gondii [12]) was 79.1%. For the same molecule, the survival at 25 µM (Toxoplasma gondii [13]) was 34.5%, the survival at 5 µM (Toxoplasma gondii [14]) was 94.8% and the survival at 50 µM (Toxoplasma gondii [15]) was 0%.

Nc1ccc(S(=O)(=O)Nc2ncccn2)cc1 [SULFADIAZINE] gave a viability at 25 µM [1] of 99.8%, a viability at 5 µM [2] of 98.2% and a viability at 50 µM [3] of 100%. For the same molecule, the Survival [4] was 100%, the viability at 10 µM [5] was 99.7% and the Survival (Toxoplasma gondii [11]) was 100%. It also gave a survival at 10 µM (Toxoplasma gondii [12]) of 64.5%, a survival at 25 µM (Toxoplasma gondii [13]) of 59.2% and a survival at 5 µM (Toxoplasma gondii [14]) of 75.7%. The survival at 50 µM (Toxoplasma gondii [15]) was 46.6%.

B1: Adenosine kinase (Toxoplasma gondii), Q9TVW2 (protein)
chain: MAVDSSNSATGPMRVFAIGNPILDLVAEVPSSFLDEFFLKRGDATLATPEQMRIYSTLDQFNPTSLPGGSALNSVRVVQKLLRKPGSAGYMGAIGDDPRGQVLKELCDKEGLATRFMVAPGQSTGVCAVLINEKERTLCTHLGACGSFRLPEDWTTFASGALIFYATAYTLTATPKNALEVAGYAHGIPNAIFTLNLSAPFCVELYKDAMQSLLLHTNILFGNEEEFAHLAKVHNLVAAEKTALSTANKEHAVEVCTGALRLLTAGQNTGATKLVVMTRGHNPVIAAEQTADGTVVVHEVGVPVVAAEKIVDTNGAGDAFVGGFLYALSQGKTVKQCIMCGNACAQDVIQHVGFSLSFTSLPC
Work on B1 yielded a Km [16] of 113 µM, a Km [17] of 96.1 µM and a Km [18] of 2.6 µM. For the same molecule, the Km [19] was 150 µM, the Km [20] was 3.3 µM and the Km [21] was 1.3 µM. It also gave a Km [22] of 1.5 µM, a Km [23] of 0.9 µM and a Km [24] of 2.4 µM. It also gave a Km [25] of 1.1 µM, a Km [26] of 3 µM and a Km [27] of 37.7 µM. For the same molecule, the Km [28] was 7.5 µM, the Km [29] was 2.5 µM and the Km [30] was 2.1 µM. It also gave a Km [31] of 0.7 µM, a Km [32] of 1.2 µM and a Km [33] of 141 µM. It also gave a Km [34] of 2.9 µM, a Km [35] of 2.4 µM and a Km [36] of 1.4 µM.
